Experimental data taken from ChEMBL document CHEMBL4196201, “Discovery of N-(4-{[5-Fluoro-7-(2-methoxyethoxy)quinazolin-4-yl]amino}phenyl)-2-[4-(propan-2-yl)-1 H-1,2,3-triazol-1-yl]acetamide (AZD3229), a Potent Pan-KIT Mutant Inhibitor for the Treatment of Gastrointestinal Stromal Tumors” (J Med Chem, 2018).
≈ marks a conversion by molar mass, not a printed value. Calls of active or inactive are those of the source. No cut-off for these calls is given here.

Columns and labels:
[1] = Cytotoxicity in mouse parental BA/F3 cells incubated for 72 hrs by MTS assay; type: cell-based, BaF3
[2] = Solubility in pH 6.5 phosphate buffer at 37 degC; type: physicochemical
Procedure, shortened: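 Solubility of crystalline Form A was measured in pH6.5 phosphate buffer at 37°C.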

[3] = Efflux ratio in human Caco2 cells at 10 uM at pH 6.5; details: Caco-2, pH 6.5
[4] = Protein binding in mouse plasma assessed as unbound fraction level; type: ADME, cell-free
[5] = Protein binding in dog plasma assessed as unbound fraction level; type: ADME, cell-free, Canis lupus familiaris
[6] = Protein binding in human plasma assessed as unbound fraction level; type: ADME, cell-free
[7] = Clearance in CD1 mouse at 10 umol/kg, iv; type: ADME, organism-based; details: in vivo
Procedure, shortened: (§1)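 PK was run in CD1 mice with an iv dose of 10 μMol/kg and an oral dose of 21 μMol/kg. Cl, Vdss, t1/2 and F% were derived.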

[8] = Oral bioavailability in CD1 mouse at 21 umol/kg; type: ADME, organism-based; details: in vivo; procedure, shortened: as §1
[9] = Clearance in Han Wistar rat at 1 umol/kg, iv; type: ADME, organism-based; details: in vivo
Procedure, shortened: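 PK was run in Han Wistar rats with an iv dose of 1 μMol/kg and an oral dose of 2.1 μMol/kg. Cl, Vdss, t1/2 and F% were derived.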

[10] = Half life in Han Wistar rat at […], po; type: ADME, organism-based; details: in vivo
[11] = Oral bioavailability in Han Wistar rat at […]; type: ADME, organism-based; details: in vivo
[12] = Clearance in dog rat at 1 umol/kg, iv; type: ADME, organism-based, Canis lupus familiaris; details: in vivo
[13] = Half life in dog rat at […], po; type: ADME, organism-based, Canis lupus familiaris; details: in vivo
[14] = system: Mus musculus; experiment: Inhibition of Kit exon 11 deletion (557 to 558 residues) and D816H mutant phosphorylation (unknown origin) transfected in mouse BA/F3 cells allografted in CB17 SCID mouse at 20 mg/kg, po administered as single dose measured after 8 hrs; type: functional, organism-based
Procedure, shortened: (§2)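 A single 20 mg/kg p.o. dose was given to mice carrying exon 11 del/D816H Ba/F3 allografts. Tumor pKIT, pERK and pAKT were measured over a timecourse, with free compound cover tracked in the same study.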

[15] = system: Mus musculus; experiment: Inhibition of Kit exon 11 deletion (557 to 558 residues) and D816H mutant (unknown origin) transfected in mouse BA/F3 cells allografted in CB17 SCID mouse assessed as reduction in ERK phosphorylation at 20 mg/kg, po administered as single dose measured after 8 hrs; type: functional, organism-based; procedure, shortened: as §2
[16] = system: Mus musculus; experiment: Inhibition of Kit exon 11 deletion (557 to 558 residues) and D816H mutant (unknown origin) transfected in mouse BA/F3 cells allografted in CB17 SCID mouse assessed as reduction in AKT phosphorylation at 20 mg/kg, po administered as single dose measured after 8 hrs; type: functional, organism-based; procedure, shortened: as §2
[17] = system: Mus musculus; experiment: Inhibition of Kit exon 11 deletion (557 to 558 residues) and D816H mutant phosphorylation (unknown origin) transfected in mouse BA/F3 cells allografted in CB17 SCID mouse at 20 mg/kg, po administered as single dose measured after 24 hrs; type: functional, organism-based; procedure, shortened: as §2
[18] = system: Mus musculus; experiment: Inhibition of Kit exon 11 deletion (557 to 558 residues) and D816H mutant (unknown origin) transfected in mouse BA/F3 cells allografted in CB17 SCID mouse assessed as reduction in ERK phosphorylation at 20 mg/kg, po administered as single dose measured after 24 hrs; type: functional, organism-based; procedure, shortened: as §2
[19] = system: BaF3; experiment: Antitumor activity against mouse BA/F3 cells expressing Kit exon 11 deletion (557 to 558 residues) and D816H mutant (unknown origin) allografted in CB17 SCID mouse assessed as inhibition of tumor growth at 2 mg/kg, po bid measured on last day of dosing; type: functional; details: read-out: TGI
Procedure, shortened: (§3)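 Ba/F3 cells bearing the KIT exon 11 del/D816H or exon 11 del/V654A mutation were grown as allografts in mice. Compounds were given p.o. once (QD) or twice daily (BD), and vehicle was given BD p.o. Tumor growth inhibition and regression (%) were taken on the last day of dosing. p-values were calculated relative to vehicle.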

[20] = system: BaF3; experiment: Antitumor activity against mouse BA/F3 cells expressing Kit exon 11 deletion (557 to 558 residues) and D816H mutant (unknown origin) allografted in CB17 SCID mouse assessed as inhibition of tumor growth at 20 mg/kg, po bid measured on last day of dosing; type: functional; details: read-out: TGI; procedure, shortened: as §3
[21] = system: BaF3; experiment: Antitumor activity against mouse BA/F3 cells expressing Kit exon 11 deletion (557 to 558 residues) and V654 mutant (unknown origin) allografted in CB17 SCID mouse assessed as inhibition of tumor growth at 2 mg/kg, po bid measured on last day of dosing; type: functional; details: read-out: TGI; procedure, shortened: as §3
[22] = system: BaF3; experiment: Antitumor activity against mouse BA/F3 cells expressing Kit exon 11 deletion (557 to 558 residues) and V654 mutant (unknown origin) allografted in CB17 SCID mouse assessed as inhibition of tumor growth at 20 mg/kg, po bid measured on last day of dosing; type: functional; details: read-out: TGI; procedure, shortened: as §3
[23] = system: BaF3; experiment: Antitumor activity against mouse BA/F3 cells expressing Kit exon 11 deletion (557 to 558 residues) and D816H mutant (unknown origin) allografted in CB17 SCID mouse assessed as tumor regression at 20 mg/kg, po bid measured on last day of dosing; type: functional; procedure, shortened: as §3
[24] = system: Mast/stem cell growth factor receptor Kit (Homo sapiens), P10721 [UNDEFINED MUTATION]
[25] = system: Mast/stem cell growth factor receptor Kit (Homo sapiens), P10721 [UNDEFINED MUTATION]; remark: listed apart in the source
[26] = system: Mast/stem cell growth factor receptor Kit (Homo sapiens), P10721 [UNDEFINED MUTATION]; remark: listed apart in the source
[27] = biological target: Vascular endothelial growth factor receptor 2 (Homo sapiens) (UniProt P35968)
[28] = biological target: Mast/stem cell growth factor receptor Kit (Homo sapiens) (UniProt P10721)
[29] = biological target: Mast/stem cell growth factor receptor Kit (Homo sapiens) (UniProt P10721); remark: listed apart in the source
[30] = biological target: Mast/stem cell growth factor receptor Kit (Homo sapiens) (UniProt P10721); remark: listed apart in the source
[31] = biological target: Mast/stem cell growth factor receptor Kit (Homo sapiens) (UniProt P10721); remark: listed apart in the source
[32] = system: Mast/stem cell growth factor receptor Kit (Homo sapiens), P10721 [UNDEFINED MUTATION]; remark: listed apart in the source
[33] = system: Mast/stem cell growth factor receptor Kit (Homo sapiens), P10721 [UNDEFINED MUTATION]; remark: listed apart in the source
[34] = system: Mast/stem cell growth factor receptor Kit (Homo sapiens), P10721 [V560D,V654A]
[35] = system: Mast/stem cell growth factor receptor Kit (Homo sapiens), P10721 [D816V]
Chain of Mast/stem cell growth factor receptor Kit (Homo sapiens), P10721 [D816V] (P10721 whole entry D816V): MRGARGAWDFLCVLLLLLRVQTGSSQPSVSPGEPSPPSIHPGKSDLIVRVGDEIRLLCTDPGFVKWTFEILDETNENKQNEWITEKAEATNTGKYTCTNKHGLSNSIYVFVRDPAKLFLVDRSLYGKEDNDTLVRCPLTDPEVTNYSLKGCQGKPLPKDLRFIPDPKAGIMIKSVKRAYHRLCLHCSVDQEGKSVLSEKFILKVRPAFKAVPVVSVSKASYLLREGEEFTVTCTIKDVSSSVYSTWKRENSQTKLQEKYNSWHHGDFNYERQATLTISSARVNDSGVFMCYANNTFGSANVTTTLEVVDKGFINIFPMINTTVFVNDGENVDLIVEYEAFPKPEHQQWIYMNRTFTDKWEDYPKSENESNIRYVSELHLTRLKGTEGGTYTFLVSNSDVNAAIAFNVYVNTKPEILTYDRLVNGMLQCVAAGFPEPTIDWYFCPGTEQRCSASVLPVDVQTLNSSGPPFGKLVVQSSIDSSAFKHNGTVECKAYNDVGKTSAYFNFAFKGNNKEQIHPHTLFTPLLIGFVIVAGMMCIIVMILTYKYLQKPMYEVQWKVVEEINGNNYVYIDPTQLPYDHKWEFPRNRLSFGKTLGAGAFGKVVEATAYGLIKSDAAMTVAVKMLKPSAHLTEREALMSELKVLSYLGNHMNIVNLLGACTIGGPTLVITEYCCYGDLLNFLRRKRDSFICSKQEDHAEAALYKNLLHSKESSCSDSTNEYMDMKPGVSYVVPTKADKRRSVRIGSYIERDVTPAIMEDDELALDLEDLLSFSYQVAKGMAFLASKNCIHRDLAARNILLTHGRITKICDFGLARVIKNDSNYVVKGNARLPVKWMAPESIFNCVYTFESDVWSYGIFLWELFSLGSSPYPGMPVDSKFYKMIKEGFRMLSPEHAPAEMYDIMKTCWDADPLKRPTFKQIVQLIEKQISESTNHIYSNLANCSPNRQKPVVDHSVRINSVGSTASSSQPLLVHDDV

Chain of Mast/stem cell growth factor receptor Kit (Homo sapiens), P10721 [UNDEFINED MUTATION] (P10721 whole entry, looked up, stated change not applied): as the sequence (P10721 whole entry D816V) above, with V816D counted along it
Chain of Mast/stem cell growth factor receptor Kit (Homo sapiens) (P10721 whole entry): as the sequence (P10721 whole entry D816V) above, with V816D counted along it
Chain of Vascular endothelial growth factor receptor 2 (Homo sapiens) (P35968 whole entry): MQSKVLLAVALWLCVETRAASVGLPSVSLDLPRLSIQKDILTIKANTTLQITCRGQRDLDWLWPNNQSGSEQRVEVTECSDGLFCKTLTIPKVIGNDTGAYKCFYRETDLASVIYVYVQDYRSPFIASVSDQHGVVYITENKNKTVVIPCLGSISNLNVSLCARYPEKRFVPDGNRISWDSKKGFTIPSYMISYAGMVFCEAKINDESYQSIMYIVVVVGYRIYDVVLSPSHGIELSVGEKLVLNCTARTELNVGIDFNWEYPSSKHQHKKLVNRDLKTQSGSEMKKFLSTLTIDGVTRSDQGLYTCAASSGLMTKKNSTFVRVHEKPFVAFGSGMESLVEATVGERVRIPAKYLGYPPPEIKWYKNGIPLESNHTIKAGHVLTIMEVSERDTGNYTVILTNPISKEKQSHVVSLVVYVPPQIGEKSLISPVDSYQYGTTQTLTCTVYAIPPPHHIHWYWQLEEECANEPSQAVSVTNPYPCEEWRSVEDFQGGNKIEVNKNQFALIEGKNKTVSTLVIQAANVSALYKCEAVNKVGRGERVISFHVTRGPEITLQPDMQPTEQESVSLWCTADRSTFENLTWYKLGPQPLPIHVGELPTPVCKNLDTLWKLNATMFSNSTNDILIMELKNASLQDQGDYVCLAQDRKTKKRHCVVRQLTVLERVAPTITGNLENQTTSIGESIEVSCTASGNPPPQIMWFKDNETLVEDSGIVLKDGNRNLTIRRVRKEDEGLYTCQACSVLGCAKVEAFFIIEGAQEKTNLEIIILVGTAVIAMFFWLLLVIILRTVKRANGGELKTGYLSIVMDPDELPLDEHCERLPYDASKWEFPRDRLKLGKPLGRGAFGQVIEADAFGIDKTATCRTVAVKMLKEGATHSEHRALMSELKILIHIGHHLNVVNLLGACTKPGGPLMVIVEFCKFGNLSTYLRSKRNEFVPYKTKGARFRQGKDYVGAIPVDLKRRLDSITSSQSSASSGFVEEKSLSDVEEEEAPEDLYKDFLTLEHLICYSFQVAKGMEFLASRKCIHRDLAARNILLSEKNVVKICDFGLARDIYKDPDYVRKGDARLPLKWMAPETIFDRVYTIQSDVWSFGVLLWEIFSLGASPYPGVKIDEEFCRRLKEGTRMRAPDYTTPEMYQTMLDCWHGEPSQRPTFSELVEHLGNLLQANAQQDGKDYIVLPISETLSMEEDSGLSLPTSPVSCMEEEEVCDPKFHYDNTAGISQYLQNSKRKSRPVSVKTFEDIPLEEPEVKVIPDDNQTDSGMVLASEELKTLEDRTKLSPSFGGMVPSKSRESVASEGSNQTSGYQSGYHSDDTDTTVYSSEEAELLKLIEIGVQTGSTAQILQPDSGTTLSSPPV
Chain of Mast/stem cell growth factor receptor Kit (Homo sapiens), P10721 [V560D,V654A] (P10721 whole entry V560D/V654A): as the sequence (P10721 whole entry D816V) above, with V560D, V654A, V816D counted along it

COCCOc1cc(F)c2c(Nc3ccc(NC(=O)Cn4cc(C(C)C)nn4)cc3)ncnc2c1
GI50 at 72 h [1]: > 10000 nM
solubility [2]: 6 µM (≈ 2.88 µg/mL)
efflux ratio at 10 µM [3]: 2.6
fraction unbound [4]: 0.049
fraction unbound [5]: 0.068
fraction unbound [6]: 0.035
clearance [7]: 7 mL/min/kg
bioavailability [8]: 100%
clearance [9]: 8 mL/min/kg
half-life [10]: 3 h
bioavailability [11]: 79%
clearance [12]: 2 mL/min/kg
half-life [13]: 4 h
inhibition [14]: Active
inhibition [15]: Active
inhibition [16]: Active
inhibition [17]: Active
inhibition [18]: Active
inhibition in vivo at 2 mg/kg [19]: 5%
inhibition in vivo at 20 mg/kg [20]: > 100%
inhibition in vivo at 2 mg/kg [21]: > 100%
inhibition in vivo at 20 mg/kg [22]: > 100%
Activity [23]: 75%
GI50 [24]: 3 nM
GI50 [25]: 9 nM
GI50 [26]: 16 nM
GI50 [27]: 1380 nM
GI50 [28]: 2 nM
GI50 [29]: 22 nM
GI50 [30]: 51 nM
GI50 [31]: 8 nM
GI50 [32]: 3 nM
GI50 [33]: 3 nM
GI50 [34]: 7 nM
GI50 [35]: 971 nM
